In ChEMBL document CHEMBL4346736, “Anti-proliferative activity and structure-activity relationship of honokiol derivatives” (Bioorg Med Chem, 2019):

Key:
[1] = Partition coefficient, log P of the compound; format: physicochemical; settings: octanol/water
K562 [2] = assay: Antiproliferative activity against human K562 cells after 48 hrs by MTT assay; format: functional, cell-based; settings: K562, 48 h
Procedure, shortened: (§1)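 Cells from the Institute of Cell Biology, CAS (Shanghai), grown in RPMI-1640 with 10% FBS and 100 U/mL penicillin-streptomycin at 37 °C under 5% CO2. Cells were exposed to compounds for 48 h, and viability was read by MTT (or MTS). IC50, the concentration giving 50% inhibition, was calculated by the Logit method. Data are representative of 3 independent experiments.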

A549 = assay: Antiproliferative activity against human A549 cells after 48 hrs by MTT assay; format: functional, cell-based; settings: A549, 48 h; procedure, shortened: as §1
HepG2 [3] = assay: Antiproliferative activity against human HepG2 cells after 48 hrs by MTT assay; format: functional, cell-based; settings: HepG2, 48 h; procedure, shortened: as §1
HepG2 [4] = assay: Antiproliferative activity against human HepG2 cells after 72 hrs by MTT assay; format: functional, cell-based; settings: HepG2, 72 h
HCT-116 = assay: Antiproliferative activity against human HCT116 cells after 72 hrs by MTT assay; format: functional, cell-based; settings: HCT-116, 72 h
NCI-H1975 = assay: Antiproliferative activity against human NCI-H1975 cells after 72 hrs by MTT assay; format: functional, cell-based; settings: NCI-H1975, 72 h
HepG2 [5] = assay: Antiproliferative activity against human HepG2 cells; format: functional, cell-based; procedure, shortened: as §1
K562 [6] = assay: Antiproliferative activity against human K562 cells; format: functional, cell-based; procedure, shortened: as §1

| SMILES | logP [1] | further results |
| --- | --- | --- |
| C/C=C/c1ccc(O)c(-c2cc(/C=C/C)ccc2O)c1 | 5.36 |  |
| C=CCc1cc(O)c(O)c(-c2cc(CC=C)cc(O)c2O)c1 | 3.76 |  |
| C=CCc1cccc(-c2cccc(CC=C)c2O)c1O | 4.75 |  |
| C=CCc1ccc(O)c(-c2ccc(OCC)c(CC=C)c2)c1 | 5.45 |  |
| C=CCc1ccc(OCC)c(-c2ccc(O)c(CC=C)c2)c1 | 5.66 |  |
| C=CCc1cc(C=O)c(OC)c(-c2ccc(O)c(CC=C)c2)c1 | 5 |  |
| C=CCc1cc(C=O)c(OC)c(-c2ccc(OC)c(CC=C)c2)c1 | 5.07 |  |
| C=CCc1cc(C=O)c(OCC)c(-c2ccc(OCC)c(CC=C)c2)c1 | 5.82 |  |
| C=CCc1cc(CO)c(O)c(-c2ccc(O)c(CC=C)c2)c1 | 4.27 |  |
| C=CCc1cc(CO)c(O)c(-c2cc(CO)c(O)c(CC=C)c2)c1 | 3.33 |  |
| C=CCc1ccc(OC)c(-c2cc(CC=C)ccc2OC)c1 | 5.35 |  |
| Oc1ccccc1-c1ccccc1O | 3.2 |  |
| C=CCc1cc(Br)c(O)c(-c2ccc(OC)c(CC=C)c2)c1 | 5.81 |  |
| C=CCc1cc(-c2ccc(OC)c(CC=C)c2)c(O)c(-c2ccc(OC)c(CC=C)c2)c1 | 7.61 |  |
| C=CCc1cc(-c2ccc(OC)c(CC=C)c2)ccc1O | 5.28 |  |
| C=CCc1cc(-c2cccc(CC=C)c2O)ccc1OC | 5.05 |  |
| C=CCc1ccc(O)c(-c2cccc(CC=C)c2O)c1 | 4.77 |  |
| C=CCc1cc(C(C)(C)c2ccc(O)c(CC=C)c2)ccc1O | 5.8 |  |
| C=CCc1cc(C2(c3ccc(O)c(CC=C)c3)CCCCC2)ccc1O | 6.97 |  |
| C=CCc1cc(C(=C(Cl)Cl)c2ccc(O)c(CC=C)c2)ccc1O | 6.17 |  |

| SMILES | logP [1] | further results |
| --- | --- | --- |
| C=CCc1cc(C(c2ccc(O)c(CC=C)c2)c2ccccn2)ccc1O | 5.41 |  |
| C=CCc1cc(/C(CC)=C(\CC)c2ccc(O)c(CC=C)c2)ccc1O | 6.74 |  |
| C=CCc1cc(-c2ccc(O)c(CC=C)c2)ccc1O | 5.21 |  |
| C=CCc1cc(Cc2ccc(O)c(CC=C)c2)ccc1O | 5.38 |  |
| CCCc1ccc(O)c(-c2cc(CCC)ccc2O)c1 | 5.76 |  |
| CCCc1ccc(O)c(-c2ccc(O)c(CCC)c2)c1 | 5.97 | IC50 (K562 [2]): 18.2 µM; IC50 (A549): 30.4 µM; IC50 (HepG2 [3]): 30.8 µM |
| C=CCc1cc(-c2cccc(CC=C)c2O)ccc1O | 4.98 |  |
| COc1ccc(-c2cc(/C=C/C=O)ccc2O)cc1/C=C/C=O | 4.34 |  |
| C=CCc1ccc(O)c(-c2ccc(O)c(CC(O)CO)c2)c1 (stereo unspecified) | 3.08 | IC50 (K562 [2]): 100 µM; IC50 (A549): 90.4 µM; IC50 (HepG2 [3]): 25.3 µM |
| C=CCc1cc(/C=N\C2CCCCC2)c(O)c(-c2ccc(O)c(CC=C)c2)c1 | 6.67 |  |
| C=CCc1ccc(O)c(-c2ccc(O)c(CC(O)COC)c2)c1 (stereo unspecified) | 3.7 | IC50 (HepG2 [4]): > 40 µM; IC50 (HCT-116): > 40 µM; IC50 (NCI-H1975): > 40 µM |
| C=CCc1cc(CN2CCOCC2)c(O)c(-c2cc(CC=C)c(O)c(CN3CCOCC3)c2)c1 | 3.95 | IC50 (HepG2 [5]): > 40 µM; IC50 (K562 [6]): > 40 µM |
| O=Cc1ccc(O)c(-c2ccc(O)c(CC3CO3)c2)c1 (stereo unspecified) | 3.16 | IC50 (HepG2 [4]): > 40 µM; IC50 (HCT-116): > 40 µM; IC50 (NCI-H1975): > 40 µM |
| C=CCc1cc(CN2CCC(O)CC2)c(O)c(-c2cc(CC=C)c(O)c(CN3CCC(O)CC3)c2)c1 | 2.31 | IC50 (HepG2 [5]): > 40 µM; IC50 (K562 [6]): 25.5 µM |
| C=CCc1ccc(O)c(-c2ccc3oc(C)cc3c2)c1 | 4.79 | IC50 (K562 [2]): 67.9 µM; IC50 (A549): 71.5 µM; IC50 (HepG2 [3]): 107 µM |
| C=CCc1cc(NC(=O)CCl)c(O)c(-c2cc(CC=C)c(O)c(NC(=O)CCl)c2)c1 | 4.22 | IC50 (K562 [2]): 21.6 µM; IC50 (A549): 29.3 µM; IC50 (HepG2 [3]): 19.1 µM |
| CCCc1ccc(O)c(-c2ccc3oc(C)cc3c2)c1 | 5.27 | IC50 (K562 [2]): 73.9 µM; IC50 (A549): 61.9 µM; IC50 (HepG2 [3]): 88.3 µM |
| C=CCc1cc(CN2CCSCC2)c(O)c(-c2cc(CC=C)c(O)c(CN3CCSCC3)c2)c1 | 5.03 | IC50 (HepG2 [5]): > 40 µM; IC50 (K562 [6]): > 40 µM |
| C=CCc1cc(/C=N\CCCCCC)c(O)c(-c2ccc(O)c(CC=C)c2)c1 | 7.22 |  |
